TAAR1 antagonist: antagonists of human TAAR1; Q96RJ0; CHO RD-HGA16 TAAR1, Fluo-8 calcium fluorescence, antagonist; inhibition, % at 3 µM; 1.5% of 360,000 active;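 active means inhibition above a per-plate cutoff, the mean inhibition of test compounds on that plate plus 3 SD, cut at about 49% in these data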
Target sequence (Q96RJ0 whole entry, looked up): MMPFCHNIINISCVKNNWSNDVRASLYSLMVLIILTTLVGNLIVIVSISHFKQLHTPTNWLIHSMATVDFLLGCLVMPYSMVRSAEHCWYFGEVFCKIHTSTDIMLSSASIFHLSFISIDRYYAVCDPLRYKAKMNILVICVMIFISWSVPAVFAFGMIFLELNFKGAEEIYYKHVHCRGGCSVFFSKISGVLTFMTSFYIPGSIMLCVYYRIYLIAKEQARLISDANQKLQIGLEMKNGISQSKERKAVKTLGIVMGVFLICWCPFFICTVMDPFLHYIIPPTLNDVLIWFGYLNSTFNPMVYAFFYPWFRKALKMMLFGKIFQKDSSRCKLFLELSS
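Assay system: CHO-derived RD-HGA16 cells stably expressing human TAAR1 plus Gα16. Timing: 140 s kinetic read after compound, 140 s after agonist. Technique: kinetic Fluo-8 calcium fluorescence measurement. Measure: % inhibition of agonist calcium response.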
CHO parental Ca: signal in parental CHO cells, OX1R antagonist counter-screen | inhibition, % at 5.6 µM | parental CHO-K1, ATP-induced calcium, Fluo-8 fluorescence | 0.63% of 330,000 active;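 active means inhibition above that plate's mean sample inhibition plus 3 SD, cut at about 26% in these data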
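Assay system: untransfected parental CHO cell line. Also added: ATP agonist challenge. Dosing: one dose, 5.6 µM nominal. Measured by: Fluo-8 fluorescence. Read-out: % inhibition. Benchmarks: ATP wells versus no-ATP DMSO wells. Repeats: no replicates.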
OX1R antag-1: blocks the human orexin 1 receptor | 1.8% of 330,000 active | inhibition, % at 6.6 µM | AID 485270 | OX1R-expressing cells, FRET antagonist read-out; in the data active means inhibition mostly above about 38%, no sharp cut-off; inactive means mostly below about 40%
TAAR1 agonist: agonists of human TAAR1 | AID 624467 | activation, % at 3 µM | Q96RJ0 | CHO RD-HGA16 TAAR1, Fluo-8 calcium fluorescence; vehicle wells 0%, saturating PEA agonist 100% | 0.99% of 360,000 active;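 active means activation above the mean activation of all test compounds in the run plus 3 SD, cut at about 38% in these data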
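Test system: RD-HGA16 (CHO) cells co-expressing Gα16 and hTAAR1 / Benchmarks: DMSO vehicle as 0%, PEA at EC100 as 100% / Repeats: no replicates (n 1) / Measure: % activation from peak over basal fluorescence ratio, DMSO-to-PEA scaled / Timing: 17-24 h plating, Fluo-8 75 min 37 °C, 30 min RT / Technique: kinetic Fluo-8 calcium fluorescence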
OX1R antag-2: human HCRTR1 antagonism | O43613 | CHO/OX1R cells, Fluo-8 calcium fluorescence, orexin A | inhibition, % at 5 µM | 0.43% of 330,000 active | AID 434989;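 active means inhibition above its plate's threshold, mean inhibition of all tested compounds on the plate plus 3 SD, cut at about 37% in these data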
GalR3 antag: antagonists of human GalR3; 0.44% of 360,000 active; inhibition, % at 3 µM; HEK293 GalR3-CNG cAMP membrane potential fluorescence; galR3 body fused to GalR1 C-terminus; O60755;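 active means inhibition above the screen-wide average plus 3 SD, cut at about 13% in these data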;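 further: forskolin and galanin both at EC90 stimulate the cells; cAMP rise reported by CNG channel membrane potential dye signal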
Target sequence (O60755 1-299 limits assumed): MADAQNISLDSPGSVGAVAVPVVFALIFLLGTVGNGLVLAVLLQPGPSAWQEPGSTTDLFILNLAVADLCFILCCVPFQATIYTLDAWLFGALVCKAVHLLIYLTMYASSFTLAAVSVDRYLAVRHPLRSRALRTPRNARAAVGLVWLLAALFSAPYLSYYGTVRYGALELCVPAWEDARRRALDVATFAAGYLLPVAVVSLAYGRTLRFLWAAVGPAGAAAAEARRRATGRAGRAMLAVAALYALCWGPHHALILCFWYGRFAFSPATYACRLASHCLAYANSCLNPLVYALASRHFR
OX1R Fluo8 conf: OX1R (human) antagonism, confirmed | shares compounds with OX1R antag-2 | 38% of 1,100 active | CHO/OX1R cells, orexin A calcium Fluo-8 fluorescence | inhibition, % at 5 µM; in the data active means inhibition above about 29%
CHO Ca counter: counter-screen for OX1R antagonists: effect in parental CHO cells; parental CHO-K1, ATP-induced calcium, Fluo-8 fluorescence; 9.3% of 1,100 active; AID 492965; shares compounds with OX1R antag-2; inhibition, % at 5.6 µM;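 active means inhibition above a per-plate limit, the mean inhibition of that plate's test compounds plus 3 SD, cut at about 25% in these data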
OX1R HTRF confirm: confirmation of human orexin 1 receptor antagonists, HTRF format | shares compounds with OX1R antag-1 | OX1R-expressing cells, HTRF antagonist assay | inhibition, % at 6.6 µM | 49% of 1,800 active; in the data active means inhibition above about 55%;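 further: CHO cells expressing OX1R stimulated with orexin A at about EC80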
CHO-K1 HTRF: counter-screen: parental CHO-K1 HTRF response | shares compounds with OX1R antag-1 | parental CHO-K1 cells, HTRF counterscreen | inhibition, % at 6.6 µM | 48% of 1,800 active | AID 493232; in the data active means inhibition above about 17%
Hits are given with their value; – = inactive; · = no result given. Only some compounds are listed: those with a hit (about 4.2% of all), similar ones and a draw of the others.

SMILES	TAAR1 antagonist	CHO parental Ca	OX1R antag-1	TAAR1 agonist	OX1R antag-2	GalR3 antag	OX1R Fluo8 conf	CHO Ca counter	OX1R HTRF confirm	CHO-K1 HTRF
O=C(CSc1ncnc2c1oc1ccccc12)Nc1ccccc1F	–	–	–	–	–	–	·	·	·	·
O=c1c2ccccc2oc2c1ccc1ccccc12	·	–	90	·	55	·	–	–	68	–
COc1ccc(NC(=O)CCc2nc(-c3ccc(C)cc3)no2)cc1Cl	–	–	–	–	–	–	–	–	·	·
Cc1ccc(OCCC(=O)OCC(=O)c2c(N)n(CC(C)C)c(=O)n(C)c2=O)cc1	–	–	–	–	–	–	·	·	·	·
O=C(Nc1nccs1)C1CCCN1S(=O)(=O)c1ccc(F)cc1 (configuration not stated)	–	–	75	–	44	–	–	–	–	–
COc1ccc2oc(=O)c(C(=O)NCc3cccnc3)cc2c1	–	–	83	–	–	–	·	·	–	40
O=C(CCCN1C(=O)/C(=C/c2cccs2)SC1=S)Nc1cccc(O)c1	–	–	67	–	45	–	33	–	59	–
c1ccc2nc(-c3nc4ccccc4o3)ccc2c1	–	–	97	–	–	–	46	–	98	–
CC(C)c1ccc(C(=O)NC(=S)NCc2cccnc2)cc1	–	–	–	–	–	–	·	·	·	·
O=C(CNC(=O)c1ccccc1)OCc1nnc(-c2ccccc2)o1	–	–	–	–	–	–	·	·	·	·
Cc1cc(CNC(=O)COc2cc(F)ccc2[N+](=O)[O-])c2ccccc2n1	–	–	105	–	–	–	–	–	–	–
Cc1ccc2nc3c(cc(C#N)c(=O)n3-c3nccs3)c(=O)n2c1	–	–	169	–	–	–	·	·	90	77
CC1CCC2(CC1)NC(=O)N(CC(=O)N1CCc3ccccc3C1)C2=O (configuration not stated)	–	–	–	–	–	–	·	·	·	·
O=C(N/N=C/c1ccccn1)c1cccc([N+](=O)[O-])c1	–	–	–	–	–	–	·	·	·	·
CCOc1ccc(/C=N/NC(=O)c2cc3c(OC)cc(OC)cc3[nH]2)cc1OC	–	–	81	–	–	–	42	–	89	–
CC(=O)N1CCN(c2ccc(N=Cc3c(O)n(Cc4ccccc4)c(=O)[nH]c3=O)cc2)CC1	–	·	·	–	·	–	·	·	·	·
Cc1[nH]c2ccccc2c1C(=O)CSc1nc2ccccc2[nH]1	55	–	80	–	54	–	38	–	91	–
COc1cc(OC)c(-c2nc3ccccc3s2)cc1OC	–	–	94	–	54	–	36	–	93	–
Cc1c(C(=O)NCCN2C(=O)S/C(=C\c3cccnc3)C2=O)cccc1[N+](=O)[O-]	–	–	–	–	–	–	·	·	·	·
N#CCC(=O)N/N=C/c1cc([N+](=O)[O-])ccc1N1CCCC1	–	–	–	–	–	–	·	·	·	·
O=C(COc1ccccc1)Nc1ccc2c(c1)nc1n2CCOC1	–	–	–	–	–	–	·	·	·	·
CSCCC(NS(=O)(=O)c1ccc(Cl)cc1)C(=O)O (configuration not stated)	–	–	–	–	–	–	·	·	·	·
O=C(Nc1ccc(F)c(F)c1)C1CCCN1S(=O)(=O)c1ccc(F)cc1 (configuration not stated)	–	–	74	–	37	–	42	–	70	–
Cc1ccc2nc(SCC(=O)NCCc3ccccc3)nc(=O)n2c1	–	–	–	–	–	–	·	·	·	·
CCCN(CCC)C(=O)CSc1nc2n[nH]c(C)c2c(=N)n1-c1ccc(OC)cc1	–	–	–	–	–	–	·	·	·	·
SMILES	TAAR1 antagonist	CHO parental Ca	OX1R antag-1	TAAR1 agonist	OX1R antag-2	GalR3 antag	OX1R Fluo8 conf	CHO Ca counter	OX1R HTRF confirm	CHO-K1 HTRF
O=C(O)CN1C(=O)/C(=C/c2cccc(Cl)c2)Oc2ccccc21	–	–	77	–	–	–	–	–	66	–
CCn1c(SCC(=O)Nc2sc3c(c2C#N)CCCC3)nnc1-c1ccco1	–	–	94	–	–	–	–	–	78	–
CCNC(=O)c1cc2c(c(-c3cccc(-c4cccc(C(=O)N(C)C)c4)c3)n1)[C@H](CCO)N(S(=O)C(C)(C)C)C2 (some centres not stated)	–	·	·	–	·	–	·	·	·	·
Brc1ccccc1-n1nnc(-c2nccs2)n1	–	–	–	–	–	–	–	–	·	·
Cc1c(C(=O)OC(C)C(=O)N(C)Cc2ccccc2)oc2ccccc12 (configuration not stated)	–	–	86	–	53	–	53	–	88	–
Cc1ccc(OCCC(=O)OCC(=O)c2ccc3c(c2)NC(=O)CO3)cc1	–	–	–	–	–	–	–	–	·	·
COc1cccc(OC)c1C(=O)Nc1cccc(-n2cnnn2)c1	–	–	88	–	–	–	–	–	80	–
Cc1ccc(S(=O)(=O)n2nc(C)c(S(=O)(=O)N3CCCCC3)c2C)cc1	–	–	–	–	–	–	·	·	·	·
COc1ccc(S(=O)(=O)N2CCCC2C(=O)Nc2nc3c(s2)CCCC3)cc1 (configuration not stated)	–	–	95	–	45	–	44	–	88	–
Cn1c(N)c(C(=O)COC(=O)c2ccc([N+](=O)[O-])o2)c(=O)n(C)c1=O	–	–	105	–	–	–	·	·	–	55
CC(=O)CSc1nsc(SCC(C)=O)c1C#N	–	–	–	–	–	–	·	·	·	·
Cc1cnc(NC(=O)c2cc3c(C)nn(-c4ccccc4)c3s2)s1	–	–	56	–	77	–	73	–	93	–
Cc1ccc(N(CC(=O)NCCc2ccccc2)S(=O)(=O)c2c(C)noc2C)cc1	–	–	85	–	70	–	44	–	82	–

Bioassay records: PubChem, The Scripps Research Institute Molecular Screening Center
